# Assay outcomes as filed in PubChem.
# SMARCA2 activ: SMARCA2 function activation, primary screen; MG213 cells, MMTV-luciferase reporter, dexamethasone, overnight; activation, % at 9.1 µM; 370,000 compounds, 1% hits; in the data active = activation above about 7.8%;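 also: 0% = vehicle wells and 100% = reference activator wells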
# ARFGAP1 inhibitor: inhibits rat ARF GTPase activating protein 1; 360,000 compounds, 0.26% hits; Q62848; inhibition, % at 16.5 µM; Arfgap1-stimulated ARF1 GTP hydrolysis, GDP FP detection;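 active = inhibition above a per-plate limit, mean inhibition of low control wells plus 3 SD, cut at about 25% in these data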;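 also: 0% = DMSO wells with enzyme and 100% = wells lacking Arfgap1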
# Target sequence (Q62848 1-136 limits assumed): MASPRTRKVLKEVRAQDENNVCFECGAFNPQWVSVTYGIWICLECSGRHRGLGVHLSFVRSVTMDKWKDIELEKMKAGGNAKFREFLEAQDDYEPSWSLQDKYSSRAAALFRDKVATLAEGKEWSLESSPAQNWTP
#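 System: truncated rat Arfgap1 GAP domain / Medium: HEPES-based buffer, pH 7.5 / Also added: N-terminally truncated human ARF1-GTP substrate / Incubation: enzyme reaction 120 min at 25 °C after 20 min preincubation / Measured by: FP of antibody-bound GDP Alexa 633 tracer, ex 620/em 688 nm / Replicates: singlicate, each compound tested once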
# esBAF inh: blocks esBAF chromatin remodeling in mouse ES cells | Bmi1-luciferase knock-in reporter, 24 h; 100% = twice the neutral-well signal | 350,000 compounds, 2% hits | AID 602393 | reporter increase, % at 12.5 µM; in the data active = activation above about 40%; inconclusive = no clear call, values can overlap the other calls;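 also: 0% = median of the plate's neutral control wells and 100% = double that signal; a rise in the Bmi1 reporter signal indicates esBAF inhibition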
# ASAP1 GAP inh: inhibitors of human ASAP1 ArfGAP activity. Q9ULH1. ASAP1-stimulated ARF1 GTP hydrolysis, GDP FP detection. inhibition, % at 16.5 µM. 360,000 compounds, 0.19% hits; in the data active = inhibition above about 25%;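 also: 0% = vehicle with enzyme and substrate and 100% = no enzyme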
# Target sequence (Q9ULH1 325-724 limits assumed): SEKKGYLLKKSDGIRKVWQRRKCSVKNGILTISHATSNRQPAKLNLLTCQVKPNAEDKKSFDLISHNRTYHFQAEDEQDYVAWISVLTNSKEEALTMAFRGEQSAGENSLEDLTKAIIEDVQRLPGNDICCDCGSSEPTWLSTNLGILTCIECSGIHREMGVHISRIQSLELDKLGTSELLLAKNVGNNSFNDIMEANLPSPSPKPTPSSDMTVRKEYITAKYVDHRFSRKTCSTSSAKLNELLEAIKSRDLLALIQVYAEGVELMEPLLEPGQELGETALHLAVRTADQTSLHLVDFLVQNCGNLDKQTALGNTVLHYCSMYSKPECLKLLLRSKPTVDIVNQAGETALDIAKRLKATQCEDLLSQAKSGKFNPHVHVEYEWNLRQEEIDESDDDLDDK
# SMARCA2 act conf: SMARCA2 activation, confirmation screen | shares compounds with SMARCA2 activ | MG213 cells, MMTV-luciferase with dexamethasone, luminescence, overnight; MG213 cells expressing E1A, Rb sequestered; DMSO wells 0%, reference activator 100% | activation, % at 9.1 µM | 3,500 compounds, 30% hits | AID 652260;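 active = activation above its plate's cutoff, the mean activation of tested wells plus 3 SD, cut at about 7.9% in these data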
# GAL4-VP16 Luc: activates GAL4-VP16 luciferase, flagging SMARCA2 activator hits | shares compounds with SMARCA2 activ | HEK293 GAL4-VP16 pG5luc reporter, luciferase luminescence; scaled: DMSO wells 0%, SAHA wells 100% | activation, % at 9.1 µM | 3,500 compounds, 41% hits | AID 686939;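 active = activation above the solvent-only control well mean plus 3 SD, averaged across control plates, cut at about 5.2% in these data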
# An asterisk follows results filed as active; ? = inconclusive; nt = no result given. An excerpt weighted towards active compounds, which were near 2.6% of everything screened.
SMILES,SMARCA2 activ,ARFGAP1 inhibitor,esBAF inh,ASAP1 GAP inh,SMARCA2 act conf,GAL4-VP16 Luc
O=c1cc(-c2ccc(O)cc2)oc2cc(O)cc(O)c12,0.0,16.0,?,11.2,nt,nt
COc1cc(OC)c(C(=O)O/N=C(\N)c2ccccc2)cc1OC,8.6*,10.0,32.5,3.7,3.5,1.7
CO[C@H]1CN(C)C(=O)c2cc(NC(=O)Nc3cccc(Cl)c3)ccc2OC[C@H](C)N(C(=O)Nc2c(C)noc2C)C[C@H]1C,nt,nt,-4.5,nt,nt,nt
Cc1nn(C)cc1/C=N/NC(=O)c1ccco1,9.1*,-6.8,34.0,-0.3,7.8,2.2
Cn1ncc([N+](=O)[O-])c1C(=O)Nc1ccc(-c2nc3ccccc3[nH]2)cc1,9.6*,5.1,55.6*,-1.0,12.0*,1.8
O=C(C1CCOCC1)N1C[C@@H]2[C@H](c3ccccc31)[C@H](CO)N2C(=O)Cc1ccccn1,nt,nt,5.2,nt,nt,nt
CCNC(=O)C[C@@H]1CC[C@@H]2[C@H](COC[C@@H](O)CN2C(=O)Nc2ccc(C(F)(F)F)cc2)O1,nt,nt,-1.9,nt,nt,nt
CNC[C@@H]1Oc2cc(-c3ccccc3F)ccc2S(=O)(=O)N([C@H](C)CO)C[C@H]1C,nt,nt,3.6,nt,nt,nt
CCCc1cc(C(=O)OC)c2ccccc2n1,8.3*,-1.1,nt,1.4,-2.3,1.1
Cc1cc(C)n(-c2nc3ccccc3c(=O)n2OCC(=O)N(C)C)n1,-0.1,-0.9,-3.9,0.6,nt,nt
C[C@H](CO)N1C[C@H](C)[C@H](CN(C)S(=O)(=O)c2ccccc2)Oc2ccc(NS(=O)(=O)c3ccccc3)cc2C1=O,nt,nt,2.8,nt,nt,nt
CC(C)CSC1=NSC2=NC(=O)/C(=C\c3cccs3)C(=N)N12,9.5*,-10.4,nt,3.4,-2.6,5.3*
CCc1ccc(NCc2nc3ccccc3c(=O)[nH]2)cc1,8.3*,5.1,3.1,-9.4,11.0*,13.7*
O=C(Nc1ccccn1)c1ccccc1,-1.0,-0.6,26.3,14.2,nt,nt
COCCCn1c(=O)/c(=C\c2ccccc2OC(F)F)s/c1=C(/C#N)C(=O)NC(C)C,14.0*,8.8,nt,12.3,4.8,1.8
O=C(Nc1ccc(F)cc1)C(CCc1ccccc1)N1CCN(C(=O)c2ccco2)CC1 (stereo not drawn),8.7*,-5.7,nt,8.3,1.3,-1.2
CCCN(C)C[C@@H]1OCCCC[C@H](C)Oc2ccc(NC(=O)Nc3ccc(F)cc3)cc2C(=O)N([C@H](C)CO)C[C@@H]1C,nt,nt,-1.8,nt,nt,nt
CC(=O)Nc1ccc2c(c1)C(=O)c1ccccc1C2=O,9.4*,6.5,26.6,1.3,18.9*,11.3*
CCn1cc(CNC(=O)NC2CCCCC2)c(C)n1,11.9*,-9.7,nt,-12.1,3.1,3.8
Clc1ccc(-c2nnc(-c3ccccc3)o2)cn1,8.6*,-1.8,34.2,0.4,4.1,3.5
COc1cc(C(=O)NCc2ccc3c(c2)OCO3)ccc1OCc1c(C)noc1C,2.5,-6.4,-8.2,2.7,nt,nt
COc1ccc(-c2nc3ccccc3s2)cc1NC(C)=O,9.7*,3.2,38.9,-8.6,6.9,13.5*
CCOC(=O)N1CCN(C(=O)CS(=O)(=O)c2cn(Cc3ccc(F)cc3)c3ccccc23)CC1,8.0*,5.8,6.5,4.1,-1.5,2.5
CCOC(=O)/C=C(\C)N1N=C(c2ccccc2)CC1c1ccccc1 (stereo not drawn),8.3*,6.3,nt,1.1,2.8,9.2*
CCC(Sc1nc2ccccc2c(=O)n1CC1CCCO1)C(=O)NCc1cccnc1 (stereo not drawn),8.3*,-3.2,nt,-6.4,0.4,-0.2
SMILES,SMARCA2 activ,ARFGAP1 inhibitor,esBAF inh,ASAP1 GAP inh,SMARCA2 act conf,GAL4-VP16 Luc
CCOc1cc(CNc2ccc(N3CCN(C(C)=O)CC3)cc2)cc(Br)c1OC,8.6*,-0.4,nt,2.6,1.6,0.5
CCn1c(CNC(=O)c2cccs2)nnc1SCC(=O)Nc1cc(Cl)ccc1C,-0.5,-1.2,2.5,-0.7,nt,nt
COCCCOc1ccnc(CS(=O)c2nc3ccccc3[nH]2)c1C (stereo not drawn),-2.1,12.6,25.5,10.1,nt,nt
COc1ccc(/C=C/C(=O)c2ccc3c(c2)OCO3)c(OC)c1,10.7*,-3.4,nt,-11.1,8.8*,8.0*
O=C(c1cccc(F)c1)N1CCc2ccccc2C1,-1.2,6.1,nt,1.6,nt,nt
O=C(C[C@@H]1C[C@H]2c3cc(NC(=O)C4CCOCC4)ccc3O[C@H]2[C@@H](CO)O1)NCc1cccc(F)c1,nt,nt,-5.5,nt,nt,nt
CCOC(=O)c1ccc2nc(Nc3nc4ccc(F)cc4s3)sc2c1,-4.8,-0.8,nt,-8.5,nt,nt
O=C(Nc1ccc(N2CCOCC2)nc1)c1ccccc1Cl,9.6*,-2.6,44.7*,-8.5,1.7,2.4
C[C@@H]1CN([C@@H](C)CO)C(=O)c2cc(NC(=O)CCC(F)(F)F)ccc2O[C@H]1CN(C)Cc1ccc(C(=O)O)cc1,nt,nt,3.9,nt,nt,nt
Cn1nc(/C=C/c2ccccc2)ccc1=O,8.9*,8.9,25.0,-21.9,3.1,4.8
Cc1noc(C)c1S(=O)(=O)Nc1ccc2c(c1)C(=O)N([C@@H](C)CO)C[C@@H](C)[C@H](CN(C)Cc1ccc(C(F)(F)F)cc1)OCCCC[C@@H](C)O2,nt,nt,12.0,nt,nt,nt
O=C(c1cc2c(c(-c3cccc(-c4ccncc4)c3)n1)[C@@H](CCO)N(C(=O)c1ccc3c(c1)OCO3)C2)N1CCOCC1,8.1*,-0.4,nt,13.6,9.2*,0.1
OCc1ccccc1OCCOc1ccc(Cl)c2cccnc12,2.7,7.5,6.5,9.1,nt,nt
COc1cc(-c2cnc3c(NC=O)cc(-c4ccc(N5CCN(C)CC5)cc4)cn23)cc(OC)c1OC,8.5*,21.6,0.8,4.7,9.3*,13.6*
COc1ccc(-c2csc(NC(=O)CN3C(=O)NC4(CCCC4)C3=O)n2)c(OC)c1,-0.3,-5.4,3.5,3.8,nt,nt
COc1ccc(CN2C[C@@H](C)[C@H](OC)CN(C)C(=O)c3ccc(NC(=O)c4nc5ccccc5s4)cc3OC[C@@H]2C)cc1,nt,nt,33.0,nt,nt,nt
C[C@@H]1CN([C@@H](C)CO)C(=O)c2cc(NC(=O)Cn3cnnn3)ccc2O[C@@H]1CN(C)Cc1ccc(C(=O)O)cc1,nt,nt,-9.0,nt,nt,nt
O=C(N[C@@H]1C=C[C@H](CC(=O)N2CCN(c3ccccc3)CC2)O[C@@H]1CO)c1ccncc1,nt,nt,-1.2,nt,nt,nt
COc1cc(/C=C/c2nc3ccccc3s2)cc(OC)c1O,11.1*,2.1,40.0,2.1,3.0,2.2
O=C(NCC1CCCO1)c1cc(-c2ccncc2)nc2ccccc12 (stereo not drawn),-1.7,-4.8,-7.3,10.2,nt,nt
CCCCCCOC(=O)c1ccc(N)cc1,8.0*,-11.6,nt,-8.1,6.3,5.8*
Cc1occc1C(=O)N/N=C/c1cnn(C)c1C,8.8*,2.4,35.5,-8.6,4.2,4.7
C[C@@H]1CN([C@H](C)CO)C(=O)c2cc(NC(=O)c3ccccc3)ccc2O[C@@H](C)CCCCO[C@@H]1CN(C)C(=O)C1CCCCC1,nt,nt,-1.3,nt,nt,nt
COc1cccc(NC(=O)/C=C/c2ccccc2[N+](=O)[O-])c1,10.5*,6.1,nt,-10.6,8.8*,14.9*
O=C(Cn1ncc(Cl)c(Cl)c1=O)c1ccc(Cl)cc1,20.0*,-8.8,nt,-20.2,-15.0,2.3
